Assay outcomes: PubChem BioAssay, several laboratories
Sampled rows, rich in hits. Any-hit rate of the full collection: about 2.9%.
SENP7 inh: SENP7 protease inhibition; 1.5% of 330,000 active; inhibition, % at 5 µM; Q9BQF6; AID 434973; recombinant SENP7, Z-RLRGG-aminoluciferin luminescence, 40 min;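 active = inhibition above about 50% at the single test dose, limit read from the data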;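 also: plate controls were DMSO with enzyme for no effect and no enzyme buffer wells for full effect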
SENP8 block-1: SENP8 protease inhibition. purified SENP8, Z-RLRGG-aminoluciferin cleavage, luminescence. inhibition, % at 10 µM. 1.2% of 330,000 active. Q96LD8; in the data active = inhibition above about 50%
Target sequence (Q96LD8 whole entry, looked up): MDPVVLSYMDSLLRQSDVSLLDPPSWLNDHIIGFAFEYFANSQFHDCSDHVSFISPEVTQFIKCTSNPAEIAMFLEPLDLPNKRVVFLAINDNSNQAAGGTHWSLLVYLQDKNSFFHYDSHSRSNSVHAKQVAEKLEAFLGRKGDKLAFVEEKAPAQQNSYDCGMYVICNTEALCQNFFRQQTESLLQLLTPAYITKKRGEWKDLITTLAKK
SENP8 block-2: inhibitors of human SENP8 protease; 0.64% of 360,000 active; Q96LD8; AID 602440; inhibition, % at 20 µM; recombinant SENP8, Nedd8 substrate fluorescence; in the data active = inhibition mostly above about 40%, no sharp cut-off; inactive = mostly below about 27%
SENP1 inh: blocks the human SENP1 SUMO protease catalytic domain; inhibition, % at 10 µM; recombinant SENP1 catalytic domain, CyPet-SUMO1-YPet FRET cleavage; Q9P0U3; 0.21% of 360,000 active;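 active = inhibition at least 30% at 10 µM, raw YFP signal under a set limit, fluorescence ratio 0.5 to 1.5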;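 also: 0% = enzyme with DMSO and 100% = no enzyme wells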
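system = hSENP1 catalytic domain, recombinant | reagent = SFCypet-SUMO1-SFYpet substrate at 25 nM | doses = one dose per compound, 10 µM, 0.5% DMSO | incubation = enzyme reaction for 50 min at room temperature, dark | measured by = FRET, CFP and YFP emission | controls = no-enzyme low, enzyme-DMSO high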
SENP6 block: blocks the human protease SENP6. Recombinant SENP6 catalytic domain, aminoluciferin luminescence. inhibition, % at 10 µM. 1.8% of 330,000 active;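 active = inhibition above about 50% at the single tested dose, limit read from the data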;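 also: plate controls were DMSO wells with enzyme for no effect and DMSO wells lacking enzyme for full effect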
HSP90 inh: inhibitors of HSP90 luciferase refolding in rabbit reticulocyte lysate | AID 1789 | luciferase refolding luminescence, 3 h | 0.91% of 290,000 active | inhibition, % at 5.6 µM;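 active = inhibition above the screen-wide mean plus 3 SD, computed separately per campaign, cut at about 16% in these data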;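 also: 0% = DMSO wells and 100% = 60 µM geldanamycin wells; inhibitors lower the luminescence because luciferase stays unfolded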
HSP90 inh confirm: confirmation of HSP90 inhibitors; shares compounds with HSP90 inh; 64% of 2,300 active; rabbit reticulocyte lysate, luciferase refolding luminescence, 3 h; inhibition, % at 5.9 µM; in the data active = inhibition above about 18%;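 also: 0% = vehicle wells and 100% = reference inhibitor wells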
luciferase ctr: blocks native firefly luciferase in HSP90 counter-screen. shares compounds with HSP90 inh. purified native firefly luciferase, luminescence. inhibition, % at 5.9 µM. 48% of 2,300 active;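 active = inhibition above the mean inhibition of all tested sample wells plus 3 SD, cut at about 10% in these data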;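 also: 0% = DMSO with luciferase and 100% = wells lacking luciferase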
SENP8 conf: confirmation of human SENP8 protease inhibitors; shares compounds with SENP7 inh; Recombinant SENP8, Z-RLRGG-aminoluciferin luminescence, 60 min; inhibition, % at 12.5 µM; 40% of 6,200 active; AID 488912;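 active = mean inhibition across replicates above about 50%, limit read from the data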
SENP6 confirm: human SENP6 inhibition, confirmed | shares compounds with SENP7 inh | AID 488915 | recombinant SENP6, Z-RLRGG-aminoluciferin luminescence | inhibition, % at 12.5 µM | 58% of 6,200 active
SENP7 confirm: confirmation of human SENP7 protease inhibitors. inhibition, % at 12.5 µM. recombinant SENP7, Z-RLRGG-aminoluciferin luminescence, 40 min. AID 488917. shares compounds with SENP7 inh. 69% of 6,200 active
Casp3 SENP sel: selectivity test for SENP inhibitors: human caspase-3 inhibition; inhibition, % at 12.5 µM; 60% of 6,200 active; purified caspase-3, Z-DEVD-aminoluciferin luminescence, 60 min; shares compounds with SENP7 inh; AID 488918;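 active = mean inhibition above about 50%, limit read from the data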;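 also: plate controls were enzyme with DMSO for no effect and wells without caspase-3 for full effect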
Target sequence (P42574 28-227 limits assumed): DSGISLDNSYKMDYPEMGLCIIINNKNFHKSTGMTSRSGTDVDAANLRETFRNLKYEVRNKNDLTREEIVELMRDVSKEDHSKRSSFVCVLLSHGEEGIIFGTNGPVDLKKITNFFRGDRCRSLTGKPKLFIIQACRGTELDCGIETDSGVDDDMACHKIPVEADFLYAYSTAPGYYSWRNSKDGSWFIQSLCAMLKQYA
SENP luc ctr: counter-screen for SENP inhibitors: luminescence interference; shares compounds with SENP7 inh; Pre-incubated SENP8/Z-RLRGG-aminoluciferin, luciferase luminescence interference; inhibition, % at 12.5 µM; 39% of 6,200 active; AID 488919;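 active = mean inhibition above about 50% when retested at one dose, limit read from the data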;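 also: plate controls were DMSO wells with completed reaction for no effect and substrate without enzyme for full effect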
* hit, by the source's call; x = no result given.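 The calls were made as follows, unless noted: active = mean inhibition above about 50% in the one-dose retest (limit read from the data); inactive = the rest.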

SMILES | SENP7 inh | SENP8 block-1 | SENP8 block-2 | SENP1 inh | SENP6 block | HSP90 inh | HSP90 inh confirm | luciferase ctr | SENP8 conf | SENP6 confirm | SENP7 confirm | Casp3 SENP sel | SENP luc ctr
CCc1ccn2cc(-c3cc(-c4ccccc4)no3)nc2c1 | 97* | 90* | -355 | 2 | 93* | 82* | 86* | 84* | 43 | 93* | 77* | 62* | 7
CC(C)C(=O)N1CCN(c2ccccc2NC(=O)c2ccc3c(c2)OCCO3)CC1 | x | x | -13 | -7 | x | x | x | x | x | x | x | x | x
Cc1ccc(Nc2ccc(C(=O)O)cc2N)cc1 | 98* | 94* | x | x | 98* | 20* | 4 | -20 | 98* | 99* | 102* | 89* | 97*
COc1cc(SC)ccc1C(=O)Nc1ccc(Br)cn1 | 90* | 82* | 4 | 1 | 90* | 33* | 87* | 83* | 53* | 76* | 80* | 77* | 50*
Cc1ccc(C(=O)/C=C/Nc2ccccn2)cc1 | 97* | 93* | -220 | -11 | 95* | 66* | 96* | 91* | 94* | 98* | 102* | 96* | 62*
N#Cc1ccc(CC(C(=O)O)N2Cc3ccccc3C2=O)cc1 (centres undefined) | 4 | 5 | 12 | 3 | -21 | 2 | x | x | x | x | x | x | x
COc1ccc(N2CCN(C(=O)COC(=O)c3ccco3)CC2)cc1 | -17 | -14 | 17 | -1 | -4 | -3 | x | x | x | x | x | x | x
CCCCOc1ccc(-c2ncc(C(=O)O)c(C)n2)cc1 | 88* | 80* | 21 | 2 | 86* | 38* | 63* | 18* | 88* | 87* | 98* | 48 | 64*
Cc1ccc(CSc2nnc(-c3ccc4c(c3)OCO4)o2)cc1 | 5 | -7 | 6 | 1 | 10 | 3 | x | x | x | x | x | x | x
Cc1ccnc(NC(=O)/C=C/c2ccccc2Cl)c1 | 98* | 93* | -3 | 0 | 96* | 35* | 58* | 47* | 82* | 92* | 91* | 94* | 63*
Cc1[nH]n(-c2ccccc2)c(=O)c1N=Nc1ccccc1 | -7 | -12 | 26 | 4 | -2 | -1 | x | x | x | x | x | x | x
Cc1ccsc1/C=N/Nc1ccc(C(=O)O)cc1 | 99* | 96* | -116 | -17 | 97* | 68* | 81* | 77* | 99* | 100* | 103* | 98* | 98*
CCOC(=O)CNC(=O)c1sc(NC(=O)c2ccccc2F)nc1C | 88* | 70* | -13 | -3 | 77* | 70* | 74* | 12* | -5 | 75* | 94* | 92* | 79*
Cc1ccccc1C(=O)Nc1ccc2c(c1)OCCO2 | 69* | 55* | 17 | 2 | 63* | 43* | 45* | 34* | 53* | 52* | 84* | 85* | 67*
O=C(c1cc(C2CC2)nn1-c1ccccc1)N1CCN(S(=O)(=O)c2c(F)cccc2F)CC1 | -2 | -3 | 11 | 3 | -8 | x | x | x | x | x | x | x | x
COc1ccc(/C=C2\Oc3cc(OCC(N)=O)ccc3C2=O)cc1OC | 1 | -4 | -279 | -28 | 9 | 1 | x | x | x | x | x | x | x
